# Hits are enriched below; roughly 1.9% of the tested compounds scored in any of these assays.
# NOD2 RIPK2 PPI = NOD2-RIPK2 binding disruptors in cells, primary screen, fluorescence, CHO cells, BLA complementation. 360,000 tested, 0.38% active. Receptor-interacting serine/threonine-protein kinase 2 (Homo sapiens), O43353. inhibition, % at 4.98 µM. CCF4 ratio; in the data active means inhibition above about 21%;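 further: 0% = vehicle only and 100% = reference blocker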
# NTR1 agonist = agonists of human NTR1, primary screen, imaging, U2OS cells, beta-arrestin-GFP, high content. Neurotensin receptor type 1 (Homo sapiens), P30989. NTR1-U2OS beta-arrestin-GFP spot imaging, agonist mode. activation, % at 20 µM. 330,000 tested, 0.17% active;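 active means activation at or above 40% of the spot to cytoplasm intensity ratio, with at least 20 cells analyzed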;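 further: 0% = DMSO without peptide and 100% = 100 nM NTR1 peptide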
# MC4R antagonist = MC4R antagonists of cAMP signaling, primary screen, cell-based, TR-FRET, antagonist arm of biased-ligand search; AID 540295, 2011; MC4R-expressing cells, MTII-stimulated cAMP, LANCE TR-FRET; inhibition, % at 6.5 µM; 360,000 tested, 0.48% active;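 active means inhibition above its plate's cutoff, the mean of tested wells on that plate plus 3 SD, cut at about 29% in these data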;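 further: 0% = Melanotan II alone and 100% = Melanotan II plus saturating MCL0020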
#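 System – human MC4R-expressing U2OS cells · Also added – Melanotan II · Dosing – one concentration, 6.5 µM nominal · Timing – 30-min compound, 1-h challenge, 1-h detection, room temperature · Measured by – Eu-cAMP/anti-cAMP TR-FRET, emission 671 nm · Replicates – singlicate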
# TLR4 MyD88 comp = inhibitors of TLR4-MyD88 association in cells, primary screen, cell-based, HeLa CL3-4, BLA complementation, FRET ratio; inhibition, % at 8.4 µM; HeLa CL3-4 TLR4/MyD88 BLA complementation; Toll-like receptor 4 (Homo sapiens) + Myeloid differentiation primary response protein …; 200,000 tested, 0.18% active; in the data active means inhibition above about 25%;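 further: 0% = vehicle and 100% = reference inhibitor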
# MC4R barr agon = MC4R agonists recruiting beta-arrestin, primary screen, cell-based, luminescence, agonist arm of biased-ligand search. U2OS MC4R beta-arrestin complementation; percent of melanotan II response, DMSO zero. activation, % at 8.9 µM. 360,000 tested, 0.98% active. AID 540308, 2011;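 active means activation above a per-plate cutoff, the mean activation of sample wells on that plate plus 3 SD, cut at about 8% in these data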
# TLR9-MyD88 block = inhibitors of TLR9-MyD88 association in cells, primary screen, cell-based, CHO, BLA complementation, fluorescence; Toll-like receptor 9 (Homo sapiens) + Myeloid differentiation primary response protein …; CCF4 FRET ratio; inhibition, % at 4.98 µM; 340,000 tested, 0.21% active; AID 504734, 2011;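 active means inhibition above the mean over all tested compounds plus 3 SD, cut at about 21% in these data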;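 further: 0% = DMSO only wells and 100% = clavulanate BLA inhibitor control wells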
# Numbers without * were called inactive; x = no result given.
SMILES,NOD2 RIPK2 PPI,NTR1 agonist,MC4R antagonist,TLR4 MyD88 comp,MC4R barr agon,TLR9-MyD88 block
O=C(Nc1ncc(Cc2ccc(SC(F)F)cc2)s1)c1ccc(OC(F)F)cc1,1,6,11,2,33*,4
C=CCNC(=O)c1ccc([N+](=O)[O-])c(Cl)c1,2,-1,4,5,-2,-4
O=C(NC(=S)Nc1ccccc1O)c1ccccc1Cl,-4,0,-12,11,-5,1
COc1ccc(N2CCN(S(=O)(=O)c3ccc(Cl)c(C(F)(F)F)c3)CC2)cc1,-1,0,6,-16,8.5*,-1
O=C(NCc1cccnc1)/C(=C/c1ccc(-c2cccc(Cl)c2)o1)S(=O)(=O)c1ccccc1,-26,42*,1,16,1,4
N=C1/C(=C/c2cccn2Cc2ccc(F)cc2)C(=O)N=C2SC=CN12,3,1,5,-10,-2,-5
COc1ccc2cc1Oc1ccc(cc1)CC1c3c(cc(OC)c4c3Oc3cc5c(cc3O4)CCNC5C2)CCN1C (stereo not drawn),4,25,6,x,45*,8
COCCn1c(=NC(=O)c2sc3ccccc3c2Cl)sc2cc(S(N)(=O)=O)ccc21,1,12,25,-15,4,-30
CCc1ccc(NC(=O)Cc2c(C(=O)O)n(C)c3ccccc23)cc1,1,1,9,-10,-1,-9
Cc1nc(N/N=C/c2ccccc2)nc(N(C)c2ccccc2)c1[N+](=O)[O-],6,2,4,8,10*,-2
CC(=O)N(c1ccccc1)C1CCCC1,2,3,2,2,0,1
CSc1ccc(/C=C(/NC(=O)c2ccc(C)cc2)C(=O)Nc2cccc(F)c2)cc1,5,3,15,-15,-1,1
O=C(COc1ccccc1)Nc1ccc(CSc2ccccc2)cc1,-3,-5,11,7,10*,2
COc1ccc(OCCNc2cc(Cl)ccc2[N+](=O)[O-])cc1,-3,0,13,4,10*,-15
O=C(NC(=Nc1nc2ccccc2o1)NC(=O)c1ccccc1)c1ccccc1,8,2,2,-6,-3,-3
CC1CCCN(S(=O)(=O)c2ccc(NC(=O)Cn3nnc(-c4ccccc4F)n3)cc2)C1 (stereo not drawn),1,3,4,-4,3,-1
COc1ccc(CN2C(=O)CCC2(C)c2nnnn2Cc2ccccc2)cc1 (stereo not drawn),-2,x,x,x,x,x
FC(F)(F)c1cccc(N2CCN(C(=S)NC3CCCCC3)CC2)c1,-6,3,1,0,0,-8
Cc1ccccc1CNC(=O)c1ccc(CSCc2ccccc2)cc1,-8,2,-2,8,-1,-1
COc1ccc(N2C(=NC(=O)c3ccc(Br)cc3)SC3CS(=O)(=O)CC32)cc1 (stereo not drawn),8,4,5,x,-1,-1
COCCCN1C(=O)C(=O)/C(=C(/O)c2ccc(S(=O)(=O)N3CCCCC3)cc2)C1c1ccc(O)cc1 (stereo not drawn),0,0,17,x,-2,-3
O=C(Nc1ccc(S(=O)(=O)N2CCOCC2)cc1)c1cc(-c2cc(Cl)ccc2O)n[nH]1,3,34,-13,x,9.1*,1
COc1ccc(-c2c(C)nc(N)nc2-c2ccc(OCc3ccc(C)cc3)cc2O)cc1OC,-2,9,4,-6,9.6*,1
COc1ccc(CNc2oc(COc3ccccc3Cl)nc2C#N)cc1,-1,2,6,-2,7,-3
CC(C)CNC(=S)NC1CCCC1,9,-1,7,-3,-1,-1
SMILES,NOD2 RIPK2 PPI,NTR1 agonist,MC4R antagonist,TLR4 MyD88 comp,MC4R barr agon,TLR9-MyD88 block
Cc1ccc(S(=O)(=O)N2[C@H](CC(=O)c3ccc(Cl)c(Cl)c3)OC[C@@H]2C)cc1,-15,x,x,x,x,x
N#Cc1ccc(-c2ccc(OCC(=O)NCCc3ccccc3)cc2)cc1,3,6,2,-16,9.1*,9
Cc1cc(CSc2ccccc2)ccc1NC(=O)c1ccc(C)c([N+](=O)[O-])c1,4,6,-10,4,6,-3
CN1CCN(CC(=O)N2CCn3c4c(c5cc(C6CCCCC6)ccc53)CCCC42)CC1 (stereo not drawn),5,0,-5,0,27*,-5
Cc1cc(C)n2nc(N)c(N=Nc3ccc4c(c3)OCO4)c2n1,-11,3,-16,-4,8.6*,-8
C[C@@]12C(=O)N(CCc3c[nH]c4ccccc34)CC(=O)N1[C@H]1c3ccccc3OC[C@@H]1[C@@H]2c1ccccc1,-15,5,12,x,1,-9
COc1ccc(NC(=O)CN(C)C(=O)/C=C/c2cn(-c3ccccc3)nc2-c2ccc(C)cc2)cc1,9,2,1,x,-3,0
Cc1cccc(NC(=O)COC(=O)c2ccc3c(=O)n4c(nc3c2)CCC4)c1,-4,2,17,1,-1,-7
Cc1cc(C)cc(N2C(=O)C=CC2=O)c1,18,x,33*,x,-3,16
CCOc1ccc(C(=O)Nc2ccc(Cl)cn2)cc1Cl,8,0,-1,-4,8.3*,0
COc1ccc(C=C(C(=O)c2ccccc2)C(=O)c2ccccc2)cc1,-8,x,x,x,x,x
O=C(CNC(=O)c1cccs1)N/N=C/c1c[nH]c2ccccc12,-2,1,7,-3,2,-3
CCN1C[C@@H]2[C@@H]3C(=O)N(C)C(=O)[C@@H]3[C@](Cc3ccccc3)(C1=O)N2C(=O)c1ccccc1,-14,x,4,x,-2,-8
COCCCNCCCOc1ccc(Cl)cc1C(C)(C)C,-2,-3,-2,-6,10*,-4
COc1cc(C(=O)OCC(=O)NCc2ccc(F)cc2)ccc1OCC(C)C,1,2,-8,x,8.3*,-5
Cc1ccc(N(C(=O)C(F)(F)F)C(C(=O)NC2CCCCC2)c2cccs2)cc1 (stereo not drawn),8,2,11,2,15*,-6
CC(=O)C1=NN(c2ccccc2)C(c2cccs2)N1c1ccc(N(C)C)cc1 (stereo not drawn),-4,4,14,-10,-2,-3
O=[N+]([O-])c1nn(-c2ccccc2)[n+]([O-])c1N1CCN(c2ccccc2F)CC1,-11,2,-5,10,9.3*,-8
CSc1ccccc1C(=O)N1CCc2ccc(NC(=O)c3ccccn3)cc2C1,-9,x,6,x,0,-3
